Screening data deposited in PubChem by several laboratories.
MDM2 E3 inh = Mdm2 E3 ligase (human) inhibition; cell-based MDM2 ubiquitination luciferase reporter, 2 h; 0 = plate control, 100 = twice control, blank-subtracted; signal enhancement, % at 5 µM; 210,000 compounds, 0.11% hits;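 active = signal enhancement of 30% or more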;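 also: luminescence tracks abundance of the self-degrading MDM2-luciferase fusion protein; higher signal means inhibition of MDM2 E3 ligase activity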
Target sequence (Q00987 whole entry, looked up, the tested form may be a part): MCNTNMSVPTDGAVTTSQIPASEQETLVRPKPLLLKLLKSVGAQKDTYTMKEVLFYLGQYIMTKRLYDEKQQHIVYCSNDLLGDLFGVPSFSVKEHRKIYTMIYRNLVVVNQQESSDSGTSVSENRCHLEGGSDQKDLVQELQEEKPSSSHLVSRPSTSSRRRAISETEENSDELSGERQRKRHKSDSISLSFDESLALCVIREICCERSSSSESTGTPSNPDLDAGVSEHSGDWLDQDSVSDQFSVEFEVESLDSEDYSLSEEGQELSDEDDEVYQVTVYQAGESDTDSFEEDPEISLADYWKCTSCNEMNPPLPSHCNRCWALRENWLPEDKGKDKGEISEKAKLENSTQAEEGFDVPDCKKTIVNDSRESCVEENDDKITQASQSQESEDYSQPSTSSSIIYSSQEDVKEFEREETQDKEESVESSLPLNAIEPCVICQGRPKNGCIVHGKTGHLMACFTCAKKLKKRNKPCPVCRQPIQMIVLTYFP
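Assay system: stable mammalian line carrying autodegrading MDM2–luciferase fusion reporter; amount: 2000 cells seeded into each well; buffer or medium: DMEM; benchmarks: plate control and blank wells; signal: luciferase luminescence; timing: 2 h compound exposure at 37 °C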
S1P4 antag = blocks the human S1P4 receptor | 220,000 compounds, 0.26% hits | S1P4-expressing cells, antagonist mode, reporter read-out | inhibition, % at 4.98 µM | O95977; in the data active = inhibition above about 29%;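 also: 0% = wells stimulated with agonist and 100% = vehicle wells without agonist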
S1P3 antagonist = antagonists of human S1P3 receptor. Q99500. CHO S1P3 NFAT-BLA reporter, FRET fluorescence, antagonist mode. inhibition, % at 4.98 µM. 170,000 compounds, 0.27% hits;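 active = inhibition above the plate cutoff, the mean inhibition of test wells on that plate plus 3 SD, cut at about 28% in these data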;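 also: cells challenged with S1P at its EC80 of 0.8 µM; blue over green emission ratio from cleaved BLA substrate after 4 h stimulation; 0% = S1P-stimulated wells and 100% = unstimulated DMSO-only wells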
L major viab = reduces viability of Leishmania major promastigotes; 200,000 compounds, 9% hits; resazurin fluorescence viability; inhibition, % at 10 µM; in the data active = inhibition above about 50%;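 also: promastigotes grown with compound for 44 hours at 28 °C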
S1P4 agonist = agonists of human S1P4 receptor | 220,000 compounds, 0.35% hits | AID 1509 | activation, % at 4.98 µM | S1P4-expressing cell line, agonist reporter assay | O95977; in the data active = activation above about 11%;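 also: 0% = DMSO vehicle and 100% = reference agonist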
Active calls of the source: *; / = not tested or not shown. Many of the other results were omitted from the sample, so hits are more common in it than they were.

SMILES	MDM2 E3 inh	S1P4 antag	S1P3 antagonist	L major viab	S1P4 agonist
C=CCc1ccc(OCCCCNC2CCCC2)c(OC)c1	-19.3	-17.7	-19.9	88.8*	1.2
CCOC(=O)c1ccc(NC(=O)CN2C(=O)CNC2=O)cc1	-18.9	-13.2	-22.8	96.2*	0.9
O=S(=O)(Nc1ccc2c(c1)nc1n2CCN(Cc2ccccc2)C1)c1ccc(F)cc1	-19.8	-14.1	-6.7	100.3*	-3.6
Cc1cccc(Nc2nc3c(s2)CCCC3)c1	9.4	3.3	9.5	62.2*	1.0
CNCC(C)COc1ccccc1OCc1ccccc1 (configuration not stated)	-11.9	-10.8	-7.8	98.8*	-0.1
Cc1cc(C(=O)CN2CCC(C)CC2)c(C)n1-c1ccc(F)cc1	-14.7	2.9	-6.2	91.4*	-1.0
CCOC(=O)c1c(O)c(Cl)c(C)[nH]c1=O	-7.4	-10.7	-11.1	-6.0	-0.4
Cc1ccccc1-n1c(=O)c2ccccc2n2cnnc12	-17.6	-1.9	/	-1.2	1.6
C=CCn1c(O)c(N=NC(=S)Nc2cccc(OC)c2)c2ccccc21	-0.9	6.6	-7.1	97.7*	0.1
CCN1CCN(S(=O)(=O)c2cccc3nsnc23)CC1	-7.7	4.0	/	-3.5	-1.7
O=C1CS/C(=N/N=C/c2cccs2)N1Cc1ccc(F)cc1	-10.4	-3.3	10.9	/	-0.3
Cc1c(Cl)cccc1NC(=S)N1CCCN(Cc2ccccc2F)C1	-7.3	8.3	7.9	82.4*	-0.1
Cc1nc([N+](=O)[O-])c(Br)n1Cc1ccccc1	-7.9	-14.9	0.1	/	0.5
CC(Sc1nc(-c2ccc(F)cc2)cs1)C(=O)Nc1ccc(Cl)cn1 (configuration not stated)	-21.0	-23.5	-0.6	61.1*	-0.6
O=C(NCCc1ccc(Cl)cc1)/C(=C/c1cccnc1)NC(=O)c1ccccc1	-16.7	-1.6	5.0	58.7*	-1.8
O=C(CN1CCN(c2ccccc2F)CC1)Nc1ccc2c(c1)CCC2	-7.7	-7.8	-6.7	63.9*	-0.4
COc1cccc(/C=N/NC(=O)CSc2ccccc2C)c1O	/	-1.9	8.6	97.9*	0.4
CN1CCN(C(c2ccccn2)c2cc(Cl)c3cccnc3c2O)CC1 (configuration not stated)	-6.0	-41.1	2.2	-0.8	3.6
COc1ccc(-c2nnn(CC(=O)NCCc3c[nH]c4ccccc34)n2)cc1OC	1.1	-7.2	/	46.0	-3.1
Cc1ccc(-n2ncc(C(=O)Nc3ccc(Cl)cc3)c2C2CCNCC2)cc1C	-16.0	-4.9	-11.0	98.7*	0.6
CCOC(CNC(=O)Cc1c(C)nc2c(-c3ccccc3)c(C)nn2c1C)OCC	-22.6	-7.5	-5.5	-1.4	0.7
O=C(/C=C/c1ccc(Cl)cc1)NC(=S)NN1CCCCC1c1cccnc1 (configuration not stated)	-17.5	-3.8	-4.0	90.7*	3.7
Cn1nc(C(=O)NCCc2ccc(S(N)(=O)=O)cc2)c2ccccc2c1=O	-10.5	-9.8	3.3	/	0.1
O=C(Cc1ccc(-n2c(=O)[nH]c3ccsc3c2=O)cc1)N1CCN(c2ccc(Cl)cc2)CC1	-16.7	-22.2	-16.0	70.1*	1.6
COc1cc(NC(=O)c2ccc3c(c2)OCCO3)ccc1NC(=O)c1cccs1	-9.5	-15.5	2.9	-7.4	1.1
SMILES	MDM2 E3 inh	S1P4 antag	S1P3 antagonist	L major viab	S1P4 agonist
Cc1c(Cl)cccc1NC(=S)N1CCOCC1	14.6	-15.3	0.4	-5.7	-0.1
CC1(C)CC(=O)C(CC(=O)NC2CCCc3ccccc32)C(=O)C1 (configuration not stated)	-24.4	-4.3	-23.9	-7.4	0.9
Cc1ccccc1NC(=O)C(c1ccccc1)C1CCCC1 (configuration not stated)	-18.8	14.4	3.7	30.3	0.4
Cc1ccc(C(C(=O)NCc2ccco2)N(C(=O)CNC(=O)c2cccs2)c2c(C)cc(C)cc2C)cc1 (configuration not stated)	-2.6	1.1	/	37.4	-1.3
CC(=O)c1ccccc1NC(=O)CSc1nnc2ccccn12	-36.8	-8.4	/	-0.6	-0.4
COc1ccc(CCn2ccc(O)c(Cc3c(F)cccc3Cl)c2=O)cc1OC	7.5	-11.3	-23.8	-3.3	0.0
COc1ccc(Cl)cc1NC(=O)NC1CCCCC1	-5.2	-6.1	/	99.8*	-4.0
COc1cc(C)c(Br)cc1S(=O)(=O)NCCN1CCOCC1	-13.1	-9.0	0.1	2.0	-0.2
Cc1ccc(C(NC(=O)/C=C\c2ccc3c(c2)OCO3)C(=O)Nc2ccc3c(c2)OCO3)cc1 (configuration not stated)	-6.4	-12.4	1.2	99.8*	-0.4
CN1CCN(Cc2c(O)ccc3c(-c4ccccc4)cc(=O)oc23)CC1	-11.9	0.9	/	80.5*	0.0
CN1CCN(Cc2c(O)ccc3occ(C(=O)c4ccccc4)c23)CC1	2.8	2.6	-5.4	5.5	-1.4
COc1ccc(-c2oc3ncnc(NCCN4CCOCC4)c3c2-c2ccc(OC)cc2)cc1	-12.4	3.4	5.6	49.4	1.0
CN1CCN(CC(=O)N(C)c2nc(-c3ccccc3)cs2)CC1	-12.5	2.7	-3.9	93.8*	-3.0
Cc1cc(C)nc(-n2nc(C)cc2NC(=O)CNCc2ccccc2)n1	-11.9	-11.6	/	6.4	-1.7
CCCCn1c(SCc2nc(N)nc(N3CCCCC3)n2)nc2c1c(=O)n(C)c(=O)n2C	7.5	-21.3	11.4	1.6	-0.4
COc1cc(C(O)c2nc3ccccc3s2)cc(OC)c1OC (configuration not stated)	/	-24.6	-6.0	/	2.6
COc1cc(/C=N\NC(=O)C2CC3C=CC2C3)ccc1O (configuration not stated)	-3.4	-11.0	-7.2	18.2	3.1
C/C(=N\N1CCN(C)CC1)c1ccc(Cl)c(Cl)c1	5.6	-0.1	-22.0	81.3*	-1.5
CCOC(=O)C(Cc1ccc(O)cc1)NC(=O)CNC(=O)C(CC(C)C)NC(=O)OC(C)(C)C (configuration not stated)	-15.3	-19.2	-10.7	57.3*	0.6
Cc1ccc2[nH]c(=O)c(C(c3nnnn3CCc3ccccc3)N3CCOCC3)cc2c1 (configuration not stated)	-13.3	-5.8	-0.6	96.8*	2.9
Cc1c(C#N)c(NC(=O)CCl)n(Cc2ccc(F)cc2)c1C	-15.5	-1.5	-28.3	92.3*	-0.5
CCCCCC1(C)NC(=S)N(c2ccccc2)N1 (configuration not stated)	-9.4	-1.0	5.7	53.3*	2.8
CCCN1Cc2cccc(C(=O)N3CCN(c4cc(Cl)ccc4C)CC3)c2C1=O	-9.2	10.8	19.7	96.7*	-3.2
O=C(Oc1cccc(NC2=NS(=O)(=O)c3ccccc32)c1)c1cccnc1	-10.2	-2.9	-4.7	-4.0	0.3
CCN(CC)S(=O)(=O)c1ccc(Oc2ccccc2)cc1	-16.6	-16.4	/	99.4*	-0.9
